MC4R antagonist – MC4R antagonists of cAMP signaling, primary screen, cell-based, TR-FRET, antagonist arm of biased-ligand search; Melanocortin receptor 4 (Homo sapiens), P32245; MC4R-expressing cells, MTII-stimulated cAMP, LANCE TR-FRET; inhibition, % at 6.5 µM; hit rate 0.48% among 360,000; AID 540295, 2011;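 active = inhibition above its plate's cutoff, the mean of tested wells on that plate plus 3 SD, cut at about 29% in these data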;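 also: 0% = Melanotan II alone and 100% = Melanotan II plus saturating MCL0020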
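Assay system: U2OS-MC4R stable cell line; Also added: Melanotan II; Technique: Eu-cAMP/anti-cAMP TR-FRET, emission 671 nm; Times: 30-min compound, 1-h challenge, 1-h detection, room temperature.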
PG9 Ab binder – binders of HIV-1 gp120 antibody PG9, primary screen, biochemical, TR-FRET; HIV-1 gp120 / PG9 antibody interaction; TR-FRET gp120-PG9 antibody binding; inhibition, % at 6.7 µM; hit rate 0.43% among 360,000; in the data active = inhibition above about 8.5%
MC4R ag barr – MC4R agonists recruiting beta-arrestin, primary screen, cell-based, luminescence, agonist arm of biased-ligand search | Melanocortin receptor 4 (Homo sapiens), P32245 | U2OS MC4R beta-arrestin complementation; percent of melanotan II response, DMSO zero | activation, % at 8.9 µM | hit rate 0.98% among 360,000 | AID 540308, 2011;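 active = activation above a per-plate cutoff, the mean activation of sample wells on that plate plus 3 SD, cut at about 8% in these data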
NR2E3 ag-1 – inhibitors of NR2E3-RetCOR corepressor binding, primary screen, NR2E3 agonist project, biochemical, TR-FRET, GST-NR2E3, biotin-RetCOR; hit rate 0.12% among 320,000; 1536-well; inhibition of corepressor binding, % at 4.78 µM;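 active = percent inhibition above the cutoff of mean plus 3 SD of all tested compounds, set per screening campaign, cut at about 20% in these data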;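 also: 0% = DMSO wells and 100% = biotin wells as full block of FRET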
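Test system – NR2E3–RetCOR corepressor complex · Quantity – NR2E3 fusion 1.35 nM · Buffer or medium – Tris pH 7.5 · Incubation – Compound–protein incubation for 5 h at 4 °C · Technique – TR-FRET, Eu(K)-anti-GST donor, streptavidin-D2 acceptor, ex 340, em 617/671 nm · Evaluation – percent inhibition of 671/617 nm emission ratio versus biotin and DMSO controls · Plate – 1536-well format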
Rev-erbA mod – modulators of Rev-erb alpha DNA binding, primary screen, biochemical, FITC-DNA, fluorescence polarization, uHTS. AID 1259318, 2017. hit rate 0.79% among 370,000. Nuclear receptor subfamily 1 group D member 1 (Homo sapiens), P20393. Rev-erbα–FITC-DNA binding, 90 min. activity, % at 10 µM;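 active = activity above about 14%, limit read from the data; passing the limit was not always enough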;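 also: 0% = DMSO wells with 35 nM protein and 100% = DMSO wells with 750 nM protein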
Target sequence (P20393 whole entry, looked up): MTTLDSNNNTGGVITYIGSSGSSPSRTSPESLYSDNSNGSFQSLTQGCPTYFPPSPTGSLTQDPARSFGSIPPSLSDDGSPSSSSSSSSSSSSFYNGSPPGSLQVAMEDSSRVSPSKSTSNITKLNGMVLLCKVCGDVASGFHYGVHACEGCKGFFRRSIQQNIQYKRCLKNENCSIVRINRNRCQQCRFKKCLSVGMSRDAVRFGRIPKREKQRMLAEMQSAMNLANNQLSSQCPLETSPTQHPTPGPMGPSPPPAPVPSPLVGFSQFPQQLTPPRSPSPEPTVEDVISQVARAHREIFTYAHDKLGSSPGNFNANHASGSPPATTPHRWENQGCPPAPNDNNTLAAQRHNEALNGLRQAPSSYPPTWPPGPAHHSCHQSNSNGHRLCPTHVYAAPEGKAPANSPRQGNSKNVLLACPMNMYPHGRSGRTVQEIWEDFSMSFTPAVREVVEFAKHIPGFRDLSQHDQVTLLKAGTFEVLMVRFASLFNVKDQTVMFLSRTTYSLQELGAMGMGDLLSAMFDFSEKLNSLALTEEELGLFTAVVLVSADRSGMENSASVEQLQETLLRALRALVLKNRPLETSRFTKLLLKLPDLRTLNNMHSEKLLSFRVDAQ
NR2E3 ag-2 – NR2E3 agonists in two-hybrid cells, primary screen, cell-based, luminescence, CHO-S, Gal4-NCOR/VP16-NR2E3. Photoreceptor-specific nuclear receptor (Homo sapiens), Q9Y5X4. luciferase. inhibition of corepressor binding, % at 3.98 µM. hit rate 0.35% among 360,000;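 active = inhibition above the mean of all tested compounds plus 3 SD, cut at about 70% in these data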;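 also: 0% = DMSO with NR2E3 transfected cells and 100% = cells lacking NR2E3 construct; higher means lower luciferase signal from less NR2E3 corepressor binding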
MC4R barr ag – MC4R beta-arrestin agonists, retest, confirmation, cell-based, luminescence, U2OS; shares compounds with MC4R ag barr; U2OS MC4R beta-arrestin recruitment; scaled DMSO 0%, Melanotan II 100%; activation, % at 8.9 µM; hit rate 31% among 2,400; AID 602192, 2012;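 active = mean activation across replicates above the hit cutoff set in the earlier primary screen, cut at about 8% in these data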
MOR DOR agonist – agonists of MOR-DOR heterodimerization, counter-screen for MC4R biased agonist project, cell-based, luminescence; hit rate 5.8% among 2,400; activation, % at 9.2 µM; shares compounds with MC4R ag barr; AID 602194, 2012; U2OS PathHunter beta-arrestin, beta-gal luminescence; percent of deltorphin B response, DMSO zero;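 active = mean activation across replicates exceeds the hit threshold derived in the earlier primary screen, cut at about 18% in these data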;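 also: 100% = deltorphin B at 0.9 µM final and 0% = DMSO alone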
Active calls of the source: *. A selection: hits, their analogues and other compounds. The true share with any hit is near 2.7%.

Screening CCOC(=O)N1C/C(=C\c2ccccc2)C(=O)/C(=C/c2ccccc2)C1 returned MC4R antagonist 2, PG9 Ab binder -1, MC4R ag barr -3, Rev-erbA mod 5 and NR2E3 ag-2 6.
`COc1ccc(CCn2c(C)cc(C(=O)CSc3nnnn3-c3ccccc3)c2C)cc1OC` gave MC4R antagonist 0, PG9 Ab binder -1, MC4R ag barr 17*, NR2E3 ag-1 3, Rev-erbA mod 13, NR2E3 ag-2 -20, MC4R barr ag 8 and MOR DOR agonist 4.
For N#Cc1cn(-c2ccccc2)nc1-c1ccccc1 the results were MC4R antagonist 0, PG9 Ab binder -1, MC4R ag barr 12*, NR2E3 ag-1 -1, Rev-erbA mod 3, NR2E3 ag-2 -12, MC4R barr ag -1 and MOR DOR agonist 9.
`CCCCCCCOC(=O)C[N+](C)(C)CCOC1CC2CCC1(C)C2(C)C` (centres undefined) gave MC4R antagonist -5, PG9 Ab binder -1, MC4R ag barr 12*, Rev-erbA mod -2, NR2E3 ag-2 9, MC4R barr ag 18* and MOR DOR agonist 12.
`COc1cc(NC(=O)c2oc3ccccc3c2C)ccc1NC(=O)c1ccco1` gave MC4R antagonist 5, PG9 Ab binder 3, MC4R ag barr 9.7*, NR2E3 ag-1 3, Rev-erbA mod 0, NR2E3 ag-2 -35, MC4R barr ag 2 and MOR DOR agonist 5.
`CC1(C)CN(Cc2ccccc2)C(=O)[C@H]1CC(=O)Nc1ccccc1` gave MC4R antagonist 2, PG9 Ab binder -1, MC4R ag barr 2, Rev-erbA mod 3 and NR2E3 ag-2 5.
Screening CCCc1cc(-c2[nH]ncc2-c2ccc3c(c2)OCCCO3)c(O)cc1O returned MC4R antagonist 10, PG9 Ab binder 1, MC4R ag barr 12*, NR2E3 ag-1 0, Rev-erbA mod 3, NR2E3 ag-2 -26, MC4R barr ag 11* and MOR DOR agonist 18.
Screening CCC(NC(=O)c1ccccc1NC(=O)c1ccco1)C(=O)NC1CCCCC1 (centres undefined) returned MC4R antagonist -1, PG9 Ab binder 1, MC4R ag barr -3, NR2E3 ag-1 5, Rev-erbA mod -4 and NR2E3 ag-2 -9.
Screening Cc1ccc(S(=O)(=O)N2C[C@H]3n4c(=O)ccc(=O)n4C[C@H](OC(=O)NCc4ccccc4)[C@@]3(O)C2)cc1 returned MC4R antagonist 9, PG9 Ab binder 0, MC4R ag barr 0, Rev-erbA mod -4 and NR2E3 ag-2 -2.
`CCCn1nnnc1NCc1ccc(N(C)C)cc1` gave MC4R antagonist 10, PG9 Ab binder -2, MC4R ag barr -2, NR2E3 ag-1 -1, Rev-erbA mod 0 and NR2E3 ag-2 -17.
Screening NC(Cc1ccc(F)cc1)c1csc(Nc2ccc(C(=O)c3ccccc3)cc2)n1 (centres undefined) returned MC4R antagonist 6, PG9 Ab binder 1, MC4R ag barr 13*, Rev-erbA mod -1, NR2E3 ag-2 17, MC4R barr ag 19* and MOR DOR agonist 24*.
For COc1cc(OC)nc(Nc2nc(C(N)Cc3ccc(Cl)cc3)cs2)n1 (centres undefined) the results were MC4R antagonist -1, PG9 Ab binder -2, MC4R ag barr 21*, Rev-erbA mod -2, NR2E3 ag-2 -12, MC4R barr ag 7 and MOR DOR agonist 11.
For COC(=O)Cn1c(C(=O)N(C)C)cc2c1C[C@H]1CN(C(=O)c3ccccc3)[C@@](Cc3ccc(F)cc3)(C(=O)OC)[C@@H]21 the results were PG9 Ab binder -1, Rev-erbA mod 5 and NR2E3 ag-2 -5.
`COc1ccc(S(=O)(=O)N(C)CC(=O)Nc2ccc(C(F)(F)F)cc2)cc1Cl` gave MC4R antagonist 4, PG9 Ab binder 0, MC4R ag barr 17*, NR2E3 ag-1 -6, Rev-erbA mod 3, NR2E3 ag-2 18, MC4R barr ag 5 and MOR DOR agonist 8.
O=C(Nc1ccc2c(c1)Cc1ccccc1-2)c1cc2ccccc2o1 was read as MC4R antagonist 4, PG9 Ab binder -2, MC4R ag barr 13*, NR2E3 ag-1 -2, Rev-erbA mod 6, NR2E3 ag-2 -71, MC4R barr ag -1 and MOR DOR agonist 3.
For C/C(=N/NC(=O)C1COc2ccccc2O1)c1ccc(Br)s1 (centres undefined) the results were MC4R antagonist 2, PG9 Ab binder -2, MC4R ag barr 13*, NR2E3 ag-1 3, Rev-erbA mod -4, NR2E3 ag-2 5, MC4R barr ag 1 and MOR DOR agonist 6.
`CCOc1cccc2sc(N(CCN(C)C)C(=O)c3ccc(Br)s3)nc12` gave MC4R antagonist 2, PG9 Ab binder -8, MC4R ag barr -2, NR2E3 ag-1 2, Rev-erbA mod 18 and NR2E3 ag-2 -3.
`Cc1occc1-c1nnc(SCC(=O)Nc2nc(-c3ccccc3)cs2)o1` gave MC4R antagonist -3, PG9 Ab binder 0, MC4R ag barr 24*, NR2E3 ag-1 -1, Rev-erbA mod -24, NR2E3 ag-2 -39, MC4R barr ag 2 and MOR DOR agonist 5.
For CCOc1ccc(NC(=O)C2CCN(C(=O)C3CC(=O)N(c4ccc(C)cc4)C3)CC2)cc1 (centres undefined) the results were MC4R antagonist 5, PG9 Ab binder -4, MC4R ag barr -1, NR2E3 ag-1 0, Rev-erbA mod -2 and NR2E3 ag-2 -16.
`O=C1SC(SCc2ccccc2Cl)=N/C1=C\c1ccc(C(=O)O)cc1` gave MC4R antagonist -8, PG9 Ab binder 1, MC4R ag barr -4, NR2E3 ag-1 1, Rev-erbA mod 7 and NR2E3 ag-2 -4.

Source: PubChem BioAssay
